Bioassay records deposited in PubChem BioAssay by several laboratories.
Shown are actives, neighbours in structure and some others; about 3.9% of the full set was active somewhere.
APP 5'UTR act: activators of APP 5'UTR luciferase reporter, primary screen, SH-SY5Y cells; actives 1% (n = 190,000); AID 1276, 2008; SH-SY5Y APP 5'UTR luciferase reporter, luminescence; zero percent = DMSO vehicle wells; activation, % at 2 µM;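 active = activation above a set limit, based on mean plus 3 SD of controls, cut at about 140% in these data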
STAT3 activator: IL-6 driven STAT3 reporter potentiators, primary screen, U3A cells, luciferase, luminescence, MLSCN library | AID 871, 2007 | activation (% of control), % at 5.6 µM | actives 0.91% (n = 190,000) | IL-6 STAT3-luciferase reporter; 100% = signal with IL-6 EC80 alone;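 active = activation above the screen-wide mean of compound activation plus 3 SD, cut at about 130% in these data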
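Test system: STAT3-luciferase reporter U3A cells; Detection: reporter luminescence signal; Times: 1 h compound pre-exposure, 6 h IL-6 stimulation, 37 °C; Benchmarks: IL-6-only high control; Also added: IL-6 stimulus at 33 ng/mL final.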
NF-kB expr up: activators of NF-kB expression in neurons, primary screen, cell-based, HTS; human neuronal cells, NF-kB reporter expression; hits give high values; fold change at 12.5 µM; actives 1.6% (n = 190,000); in the data active = fold change above about 3.3
STAT1 act: STAT1 signaling activators, primary screen, cell-based, HTS, luciferase reporter | NIH 3T3 STAT1-luciferase reporter, IFN-gamma, luminescence; 100% = IFN-gamma alone, no compound | activation (% of control), % at 5.5 µM | actives 2.6% (n = 200,000);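 active = activation above the screen-wide mean activation plus 3 SD, cut at about 130% in these data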
Pf gamet viab: late stage P. falciparum gametocyte viability inhibitors, primary screen, ATP luminescence, HTS | inhibition, % at 10.9 µM | AID 743093, 2013 | actives 0.065% (n = 150,000) | P. falciparum stage V gametocytes, 24 h;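 active = inhibition above the mean plus 3 SD of compounds within the control limits, set per campaign, cut at about 38% in these data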
STAT1 blocker: STAT1 signaling inhibitors, primary screen, cell-based, HTS, luciferase reporter; NIH 3T3 STAT1-luciferase reporter, IFN-gamma, luminescence; inhibition, % at 5.5 µM; actives 0.35% (n = 200,000);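 active = inhibition above a set limit, the mean inhibition across all tested compounds plus 3 SD, cut at about 34% in these data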
Of the large screens only hits and unclear results are named; the others gave an inactive call; ! = not active in a repeat.

CN1CCN(C(=O)NCC23CC4CC(CC(C4)C2)C3)CC1	none
CCOC(=O)c1sc(N/N=C/c2cccc(C)c2)nc1C	STAT1 act 130 (no result: Pf gamet viab)
Cc1ccccc1N=C1Nc2ccccc2CS1	NF-kB expr up 4.63 (no result: Pf gamet viab)
N/C(=N\OC(=O)c1cccc(Cl)c1)c1ccncc1	STAT1 act 141 (no result: Pf gamet viab)
N#CC1(c2ccc(NC(=O)c3ccccc3)cc2)CCCC1	STAT1 act 147.2 (no result: Pf gamet viab)
O=C(NCc1cccs1)c1cc(-c2cccs2)on1	STAT1 act 138 (no result: Pf gamet viab)
COc1cccc(/C=C/C(=O)Nc2ccc3c(c2)OCCO3)c1OC	APP 5'UTR act 205, NF-kB expr up 8.6
Cc1ccc(C)n1-c1ccc(-c2ccn[nH]2)cc1	none
CON(C)C(=O)CC(CNC(=O)OC(C)(C)C)c1ccc(Cl)cc1 (stereo not given)	none (no result: APP 5'UTR act, STAT3 activator, NF-kB expr up, STAT1 act, STAT1 blocker)
c1csc(-c2cnc3ccccc3n2)c1	STAT1 act 129
CCCCN1CCc2c([nH]c3c(C)cccc23)C1=O	NF-kB expr up 3.46 (no result: Pf gamet viab)
CN(CC(=O)N1CCc2ccccc21)S(=O)(=O)c1cccs1	STAT1 act 129.9
O=C(Nc1cccc(F)c1)c1ccc(CSc2ccccc2)o1	none
O=C(Nc1ccc2oc(-c3cccnc3)nc2c1)c1cccnc1	none (no result: Pf gamet viab)
Cc1nnc(SCc2cc(=O)[nH]c(Nc3nc(C)c4ccccc4n3)n2)s1	none (no result: NF-kB expr up, Pf gamet viab)
CN(c1ccc(C(=O)NCCSC(C)(C)C)cc1)S(C)(=O)=O	none
COc1ccccc1CNC(=O)c1cn(C)c2ccc(S(=O)(=O)N3CCCC3)cc2c1=O	none
O=C(CSc1nnnn1-c1ccccc1)Nc1nsc(-c2ccc(Cl)cc2)n1	none
Cc1ccc(NC(=O)OC(C)CNC(=O)Oc2cccc(C)c2)cc1 (stereo not given)	STAT1 act 139.5
COc1ccc(C2=NC(c3ccccc3)CO2)cc1 (stereo not given)	STAT1 act 143 (no result: Pf gamet viab)
N#Cc1cnn2c(C(F)(F)F)cc(-c3ccccc3)nc12	none (no result: APP 5'UTR act, STAT3 activator, NF-kB expr up, STAT1 act, STAT1 blocker)
CC(=O)/C=C(/C)NC(Cc1c[nH]c2ccccc12)C(=O)O (stereo not given)	STAT3 activator 133.1!
Cc1ccc(NC(=O)CN2CCC(NC(=O)c3ccccc3F)CC2)cc1C	none (no result: APP 5'UTR act, STAT3 activator, NF-kB expr up, STAT1 act, STAT1 blocker)
CCOc1ccc(NC(=O)c2ccncc2)cc1	none
COc1cccc(-c2csc(NC(C)=O)n2)c1	STAT1 act 137
NC(=O)c1ccc(NC(=O)c2ccc3c(c2)OCO3)cc1	STAT1 act 139
Cc1csc(NC(=O)c2ccc(N3CCCC3=O)cc2)n1	STAT1 blocker 65
CNc1nc(N(C)C)nc(N(C)C)n1	STAT3 activator 135.7 (no result: Pf gamet viab)
C/C(=N\OC(=O)c1ccccc1)c1cc(-c2ccc(Cl)cc2)no1	none
C/C(=N\Nc1ccccn1)c1cccs1	STAT1 act 137
CCc1ccc(Oc2cc(C)nc(N)n2)cc1	NF-kB expr up 3.31, STAT1 act 131.9 (no result: Pf gamet viab)
CC(C)C(=O)Nc1cccc(-c2cn3ccccc3n2)c1	none
c1ccc(-c2nnc(-c3cccc(-c4nnc(-c5ccccc5)o4)c3)o2)cc1	none (no result: NF-kB expr up, Pf gamet viab)
Cc1ccc(C(=O)c2ccccc2C(=O)OCC(=O)Nc2ccc(SC(F)F)cc2)cc1	none
Nc1cccn2c(-c3ccc(Cl)cc3)cnc12	APP 5'UTR act 138.4, NF-kB expr up 8.47 (no result: Pf gamet viab)
CCOC(=O)c1c(CSC(=N)N)n(-c2ccccc2)c2cc(Br)c(OC(C)=O)cc12	none (no result: APP 5'UTR act, STAT3 activator, NF-kB expr up, STAT1 act, STAT1 blocker)
Cc1nc(Nc2ccc(C(=O)O)cc2)sc1-c1ccccc1	APP 5'UTR act 160, STAT1 act 131 (no result: NF-kB expr up)
COc1ccccc1C(=O)NNC(=O)c1ccccc1	none (no result: APP 5'UTR act, STAT3 activator, NF-kB expr up, STAT1 act, STAT1 blocker)
O=C(NCCc1ccccc1)c1ccccc1NC(=O)C1CCCO1 (stereo not given)	APP 5'UTR act 157.6, NF-kB expr up 3.44, STAT1 act 133.6
Cn1c(=O)c(C(=O)NCC2CCCO2)c(O)c2ccccc21 (stereo not given)	STAT1 act 129.4
Cc1cccc(C(=O)Nc2ccc(N3CCN(S(C)(=O)=O)CC3)cc2)c1	none
O=C(Nc1nnc(-c2ccc3c(c2)OCCO3)o1)C1CCCCC1	none (no result: Pf gamet viab)
N/C(=N\OC(=O)/C=C/c1ccccc1Cl)c1ccncc1	APP 5'UTR act 235, NF-kB expr up 3.8
Cc1noc(C(=O)Nc2ccc3c(c2)OCO3)c1Cl	none (no result: Pf gamet viab)
COc1ccc(-c2nnc(SC(C)C(=O)NNC(=O)c3ccc(C)cc3)o2)cc1 (stereo not given)	none (no result: Pf gamet viab)
O=C(OCC#CCSc1nnc(-c2cccc3ccccc23)o1)c1cccc2[nH]ccc12	none (no result: APP 5'UTR act, STAT3 activator, NF-kB expr up, STAT1 act, STAT1 blocker)
Cn1/c(=N/N=C/c2ccc(N3CCOCC3)cc2)sc2ccccc21	STAT1 act 129
Cc1ccc(CSc2nnc(-c3ccco3)o2)cc1	NF-kB expr up 3.9
O=C(O)c1ccccc1NC(=O)C1CCCO1 (stereo not given)	none (no result: Pf gamet viab)
CC(Nc1cccc2ccccc12)C(=O)N/N=C/c1ccc([N+](=O)[O-])cc1 (stereo not given)	none (no result: Pf gamet viab)
COc1ccccc1-n1cc(C(=O)NCC(=O)N2CCN(c3ccccc3)CC2)c2ccccc2c1=O	STAT1 act 136
C/C(=N\Nc1ccccn1)c1ccc(C#N)cc1	none
CN(C)c1ccc(N=Cc2nc(-c3ccccc3)oc2OC(=O)c2cccc(Cl)c2)cc1	NF-kB expr up 3.43, STAT1 act 128.8
COC(=O)Cc1c(C)c2ccc(OCC(C)=O)c(C)c2oc1=O	STAT1 act 129.7
O=C(CN1C(=O)COc2ccccc21)N1CCc2ccccc2C1	none (no result: Pf gamet viab)
COc1ccc(C2=NOC(Cn3nc(-c4ccccc4)cc3C(=O)O)C2)cc1 (stereo not given)	none (no result: APP 5'UTR act, STAT3 activator, NF-kB expr up, STAT1 act, STAT1 blocker)
Cc1nc2sc(C(=O)Nc3ccccc3)c(N)c2c(C)c1[N+](=O)[O-]	APP 5'UTR act 168
Cc1cccc2c(=O)cc(C)n(CC(N)=O)c12	none (no result: APP 5'UTR act, STAT3 activator, NF-kB expr up, STAT1 act, STAT1 blocker)
O=C(Nc1cc(C(F)(F)F)ccc1N1CCOCC1)c1ccccc1F	none (no result: Pf gamet viab)
CN(CC(=O)NC1CCCc2ccccc21)S(=O)(=O)c1cccs1 (stereo not given)	none (no result: Pf gamet viab)
COc1ccc(CCNC(=S)NC2CCN(Cc3ccccc3)CC2)cc1OC	none
O=C1C(=C(O)c2ccccc2)C(=O)c2ccccc21	none (no result: Pf gamet viab)
CCC(=O)Nc1cccc(-c2nnc(SCC(=O)c3ccccc3)n2C)c1	STAT1 act 148.5
CC(NC(=O)c1ccccc1)C(=O)N/N=C/c1cccc([N+](=O)[O-])c1 (stereo not given)	none
c1ccc(CSc2ccc(-c3cccs3)nn2)nc1	STAT1 act 136
Cc1ccc(NC(=O)c2cc(C)n(-c3ccccc3)c2C)cc1	STAT1 blocker 39.0 (no result: Pf gamet viab)
CC(C)(C)c1csc(N/N=C/c2cccnc2)n1	STAT1 act 150.4
CC(C)c1ccc(-n2cnn(-c3ncccc3[N+](=O)[O-])c2=O)cc1	APP 5'UTR act 140, NF-kB expr up 8.6 (no result: Pf gamet viab)
